Measurements published in ChEMBL document CHEMBL3297713, “Discovery, optimization, and biological evaluation of 5-(2-(trifluoromethyl)phenyl)indazoles as a novel class of transient receptor potential A1 (TRPA1) antagonists” (J Med Chem, 2014).
One block for each molecule: values may come before it.

Columns and labels:
[1] = target: T1, Transient receptor potential cation channel subfamily A member 1 (Homo sapiens, UniProt O75762); assay: Antagonist activity at human TRPA1 expressed in CHO-TREX cells assessed as inhibition of cinnamaldehyde-induced calcium flux incubated 10 mins prior to cinnamaldehyde addition by FLIPR assay relative to control; type: cell-based
T1 sequence (O75762 whole entry): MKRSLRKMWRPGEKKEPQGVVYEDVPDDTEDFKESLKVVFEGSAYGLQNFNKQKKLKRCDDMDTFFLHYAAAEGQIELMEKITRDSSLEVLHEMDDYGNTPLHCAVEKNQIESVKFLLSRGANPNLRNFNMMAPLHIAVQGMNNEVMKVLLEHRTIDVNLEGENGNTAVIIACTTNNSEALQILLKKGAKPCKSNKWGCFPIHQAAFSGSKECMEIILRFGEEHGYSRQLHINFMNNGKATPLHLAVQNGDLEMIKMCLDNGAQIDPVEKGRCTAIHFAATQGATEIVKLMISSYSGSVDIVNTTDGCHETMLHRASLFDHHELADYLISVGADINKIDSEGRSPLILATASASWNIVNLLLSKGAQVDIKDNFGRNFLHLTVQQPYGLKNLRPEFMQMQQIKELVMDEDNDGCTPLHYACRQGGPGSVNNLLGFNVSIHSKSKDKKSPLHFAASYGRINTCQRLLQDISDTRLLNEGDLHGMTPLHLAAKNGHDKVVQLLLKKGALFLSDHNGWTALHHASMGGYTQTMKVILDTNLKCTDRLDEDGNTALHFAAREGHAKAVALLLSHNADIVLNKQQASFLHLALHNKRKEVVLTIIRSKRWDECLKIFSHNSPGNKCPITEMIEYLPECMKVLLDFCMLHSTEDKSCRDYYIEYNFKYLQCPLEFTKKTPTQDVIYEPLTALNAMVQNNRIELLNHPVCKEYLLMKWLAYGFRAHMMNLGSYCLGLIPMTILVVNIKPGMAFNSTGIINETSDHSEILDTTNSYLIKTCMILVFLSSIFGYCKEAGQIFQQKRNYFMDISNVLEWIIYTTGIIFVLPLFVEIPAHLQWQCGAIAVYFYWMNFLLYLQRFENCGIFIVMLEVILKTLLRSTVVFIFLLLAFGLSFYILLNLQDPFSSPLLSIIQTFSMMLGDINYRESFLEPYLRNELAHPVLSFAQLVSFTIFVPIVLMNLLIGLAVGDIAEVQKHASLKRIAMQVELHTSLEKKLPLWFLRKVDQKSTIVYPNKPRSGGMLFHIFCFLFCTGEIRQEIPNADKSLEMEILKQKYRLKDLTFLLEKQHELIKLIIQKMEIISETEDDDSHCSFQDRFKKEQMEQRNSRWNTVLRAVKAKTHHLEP
Summary of the method: (§1)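 TRPA1-expressing CHO-TREX cells, channel expression induced with tetracycline (0.5 µg/mL human, 1 µg/mL mouse or rat). Cells loaded with Fluo4-AM for 90 min at room temperature, washed, then test agent added in HBSS/20 mM HEPES/2.5 mM probenecid/0.1% BSA. Agonist added 10 min later at EC80: human cinnamaldehyde 30 µM, AITC 2.5 µM, dibenzoxazepine-carboxamide 5 nM; rat and mouse cinnamaldehyde 40 µM. FLIPR calcium flux; mean of triplicates fitted to sigmoidal dose-response curves.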

CHO-K1 [2] = assay: Selectivity ratio of IC50 for human TRPM8 expressed in CHOK1 cells to IC50 for human TRPA1 expressed in CHO-TREX cells; type: cell-based
Summary of the method: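 FLIPR calcium-flux antagonist assays with Fluo4-AM loading (90 min, room temperature) in HBSS/20 mM HEPES/2.5 mM probenecid/0.1% BSA. Compound added 10 min before agonist at EC80: 40 µM menthol for CHO-K1 hTRPM8; for tetracycline-induced (0.5 µg/mL) CHO-TREX hTRPA1, 30 µM cinnamaldehyde, 2.5 µM AITC or 5 nM dibenzoxazepine carboxamide. Response is maximum minus minimum. IC50s come from sigmoidal fits of triplicate means.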

[3] = target: Transient receptor potential cation channel subfamily A member 1 (Mus musculus, UniProt Q8BLA8); assay: (§2) Antagonist activity at mouse TRPA1 expressed in CHO-TREX cells assessed as inhibition of cinnamaldehyde-induced calcium flux incubated 10 mins prior to cinnamaldehyde addition by FLIPR assay relative to control; type: cell-based; summary of the method: as §1
Transient receptor potential cation channel subfamily A member 1 (Mus musculus, UniProt Q8BLA8), sequence (Q8BLA8 whole entry): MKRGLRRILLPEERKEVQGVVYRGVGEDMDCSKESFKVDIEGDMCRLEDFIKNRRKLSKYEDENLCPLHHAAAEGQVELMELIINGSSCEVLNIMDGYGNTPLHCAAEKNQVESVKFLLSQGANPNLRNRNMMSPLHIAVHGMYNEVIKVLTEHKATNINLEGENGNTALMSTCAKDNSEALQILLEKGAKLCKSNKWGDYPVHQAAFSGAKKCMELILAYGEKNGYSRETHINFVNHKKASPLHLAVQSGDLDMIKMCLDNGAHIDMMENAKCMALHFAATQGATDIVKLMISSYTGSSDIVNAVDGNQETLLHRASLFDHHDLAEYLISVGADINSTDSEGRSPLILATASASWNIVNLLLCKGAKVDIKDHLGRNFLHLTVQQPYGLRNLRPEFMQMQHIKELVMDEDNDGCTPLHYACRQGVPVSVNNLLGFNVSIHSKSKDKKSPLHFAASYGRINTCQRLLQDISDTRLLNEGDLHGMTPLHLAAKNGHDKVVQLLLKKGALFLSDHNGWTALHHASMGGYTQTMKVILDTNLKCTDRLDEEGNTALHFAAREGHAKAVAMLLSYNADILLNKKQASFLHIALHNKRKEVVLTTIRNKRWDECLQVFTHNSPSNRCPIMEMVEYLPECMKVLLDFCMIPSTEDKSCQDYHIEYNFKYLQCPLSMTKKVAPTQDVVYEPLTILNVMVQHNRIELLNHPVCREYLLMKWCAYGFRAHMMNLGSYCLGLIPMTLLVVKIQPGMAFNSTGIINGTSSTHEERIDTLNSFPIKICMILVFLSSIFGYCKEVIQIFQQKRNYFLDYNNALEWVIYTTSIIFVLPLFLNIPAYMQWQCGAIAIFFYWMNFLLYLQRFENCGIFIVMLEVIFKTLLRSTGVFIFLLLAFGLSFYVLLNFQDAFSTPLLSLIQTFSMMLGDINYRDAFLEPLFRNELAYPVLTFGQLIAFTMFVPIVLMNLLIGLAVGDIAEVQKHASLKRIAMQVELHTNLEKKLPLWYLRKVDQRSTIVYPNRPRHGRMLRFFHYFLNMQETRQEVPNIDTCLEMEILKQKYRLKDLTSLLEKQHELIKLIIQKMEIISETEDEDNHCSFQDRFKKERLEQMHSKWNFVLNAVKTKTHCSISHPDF

[4] = target: Transient receptor potential cation channel subfamily A member 1 (Mus musculus) (UniProt Q8BLA8); assay: as §2; type: cell-based; set-up: concentration or dose not given beside the values; summary of the method: as §1
Transient receptor potential cation channel subfamily A member 1 (Mus musculus), sequence (Q8BLA8 whole entry): as above

[5] = Volume of distribution at steady state in Wistar rat at 3 mg/kg, iv; type: ADME, organism-based; set-up: dose 3 mg/kg, route intravenous; conditions: in vivo, read-out: Vdss
[6] = Half life in Wistar rat at 3 mg/kg, iv; type: ADME, organism-based; set-up: dose 3 mg/kg, route intravenous; conditions: in vivo
[7] = target: T1, Transient receptor potential cation channel subfamily A member 1; assay: Antagonist activity at human TRPA1 expressed in CHO-TREX cells assessed as inhibition of dibenzo[b,f ][1,4]oxazepine-4-carboxamide-induced calcium flux incubated 10 mins prior to dibenzo[b,f ][1,4]oxazepine-4-carboxamide addition by FLIPR assay relative to control; type: cell-based; summary of the method: as §1
[8] = target: Transient receptor potential cation channel subfamily A member 1 (Rattus norvegicus, UniProt Q6RI86); assay: (§3) Antagonist activity at rat TRPA1 expressed in CHO-TREX cells assessed as inhibition of cinnamaldehyde-induced calcium flux incubated 10 mins prior to cinnamaldehyde addition by FLIPR assay relative to control; type: cell-based; summary of the method: as §1
Transient receptor potential cation channel subfamily A member 1 (Rattus norvegicus, UniProt Q6RI86), sequence (Q6RI86 whole entry): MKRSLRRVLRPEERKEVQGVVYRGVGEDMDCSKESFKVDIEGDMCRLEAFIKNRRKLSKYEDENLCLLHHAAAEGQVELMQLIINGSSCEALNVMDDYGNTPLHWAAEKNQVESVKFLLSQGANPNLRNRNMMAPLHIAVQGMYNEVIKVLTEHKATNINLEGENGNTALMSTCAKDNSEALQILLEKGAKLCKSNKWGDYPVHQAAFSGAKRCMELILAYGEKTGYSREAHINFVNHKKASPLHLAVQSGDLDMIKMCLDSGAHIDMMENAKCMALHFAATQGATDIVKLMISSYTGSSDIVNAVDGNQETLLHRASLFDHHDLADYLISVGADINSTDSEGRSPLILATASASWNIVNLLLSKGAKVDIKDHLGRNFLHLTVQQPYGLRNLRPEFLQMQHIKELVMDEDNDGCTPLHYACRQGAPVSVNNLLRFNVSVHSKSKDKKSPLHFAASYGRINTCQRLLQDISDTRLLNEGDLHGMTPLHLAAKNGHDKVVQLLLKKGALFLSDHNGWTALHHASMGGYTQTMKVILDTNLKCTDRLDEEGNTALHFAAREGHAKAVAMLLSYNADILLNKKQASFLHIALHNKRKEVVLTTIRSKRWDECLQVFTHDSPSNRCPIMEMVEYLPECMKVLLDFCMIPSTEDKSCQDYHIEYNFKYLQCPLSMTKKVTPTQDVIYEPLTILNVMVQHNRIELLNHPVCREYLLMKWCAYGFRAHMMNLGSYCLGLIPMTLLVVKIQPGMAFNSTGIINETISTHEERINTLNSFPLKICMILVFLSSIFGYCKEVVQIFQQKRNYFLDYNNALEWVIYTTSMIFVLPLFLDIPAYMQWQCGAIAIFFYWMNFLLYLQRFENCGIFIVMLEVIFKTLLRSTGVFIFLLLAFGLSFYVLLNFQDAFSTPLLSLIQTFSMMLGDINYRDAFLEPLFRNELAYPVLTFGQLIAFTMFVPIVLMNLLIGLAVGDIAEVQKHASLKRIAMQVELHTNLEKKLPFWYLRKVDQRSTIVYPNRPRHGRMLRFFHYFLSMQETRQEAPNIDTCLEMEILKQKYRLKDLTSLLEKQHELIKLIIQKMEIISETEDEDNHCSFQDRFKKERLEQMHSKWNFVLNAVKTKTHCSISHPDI

[9] = target: Transient receptor potential cation channel subfamily A member 1 (Rattus norvegicus) (UniProt Q6RI86); assay: as §3; type: cell-based; set-up: concentration or dose not given beside the values; summary of the method: as §1
Transient receptor potential cation channel subfamily A member 1 (Rattus norvegicus), sequence (Q6RI86 whole entry): as above

CHO-K1 [10] = assay: Selectivity ratio of IC50 for human TRPV1 expressed in CHOK1 cells to IC50 for human TRPA1 expressed in CHO-TREX cells; type: cell-based
Summary of the method: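 Stable hTRPV1 CHO-K1 and tetracycline-induced (0.5 µg/mL) hTRPA1 CHO-TREX cells were loaded with Fluo4-AM for 90 min at room temperature and read on FLIPR. Antagonist preincubation was 10 min before EC80 agonist: capsaicin 40 nM (TRPV1); cinnamaldehyde 30 µM, AITC 2.5 µM or dibenzoxazepine carboxamide 5 nM (TRPA1). Buffer contained probenecid and BSA. IC50s were fitted from triplicate means of max−min calcium signal.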

[11] = Tmax in Wistar rat at 10 mg/kg, po; type: ADME, organism-based; set-up: dose 10 mg/kg, route oral; conditions: in vivo
Summary of the method: (§4)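 Male Wistar rats dosed orally at 10 mg/kg as a suspension in 0.5% methylcellulose/0.5% Tween80.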

[12] = target: T2, Transient receptor potential cation channel subfamily V member 3 (Homo sapiens) (UniProt Q8NET8); assay: (§5) Antagonist activity at human TRPV3 expressed in CHOK1 cells assessed as inhibition of 2-APB-induced calcium flux incubated 10 mins prior to 2-APB addition by FLIPR assay relative to control; type: cell-based; set-up: concentration or dose not given beside the values; conditions: CHO-K1
T2 sequence (whole entry): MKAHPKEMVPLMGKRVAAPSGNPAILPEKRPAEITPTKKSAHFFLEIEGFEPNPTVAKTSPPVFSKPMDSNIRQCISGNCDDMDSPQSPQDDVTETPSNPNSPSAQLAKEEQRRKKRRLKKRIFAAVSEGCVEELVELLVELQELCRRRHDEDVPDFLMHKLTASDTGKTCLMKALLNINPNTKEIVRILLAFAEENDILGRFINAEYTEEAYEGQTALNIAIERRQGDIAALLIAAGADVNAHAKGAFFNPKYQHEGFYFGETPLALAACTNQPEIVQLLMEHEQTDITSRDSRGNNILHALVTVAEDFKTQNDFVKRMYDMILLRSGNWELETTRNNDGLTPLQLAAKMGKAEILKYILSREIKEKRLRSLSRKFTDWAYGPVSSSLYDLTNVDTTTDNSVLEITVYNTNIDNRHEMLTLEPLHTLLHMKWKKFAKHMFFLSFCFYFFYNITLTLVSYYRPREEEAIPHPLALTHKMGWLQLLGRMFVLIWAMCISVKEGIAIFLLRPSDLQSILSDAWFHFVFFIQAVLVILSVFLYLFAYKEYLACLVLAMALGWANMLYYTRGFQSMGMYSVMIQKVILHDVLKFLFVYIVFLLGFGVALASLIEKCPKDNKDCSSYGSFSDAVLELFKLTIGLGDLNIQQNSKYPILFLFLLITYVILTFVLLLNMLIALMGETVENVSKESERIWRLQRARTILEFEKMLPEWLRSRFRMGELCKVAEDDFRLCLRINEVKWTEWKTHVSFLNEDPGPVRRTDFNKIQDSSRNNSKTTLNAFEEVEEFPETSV

[13] = target: T3, Transient receptor potential cation channel subfamily V member 3 (Homo sapiens, UniProt Q8NET8); assay: as §5; type: cell-based, CHO-K1
T3 sequence (Q8NET8 whole entry): T2 sequence (whole entry)

[14] = Oral bioavailability in Wistar rat at 10 mg/kg; type: ADME, organism-based; conditions: in vivo; summary of the method: as §4
[15] = AUC in Wistar rat at 10 mg/kg, po; type: ADME, organism-based; set-up: dose 10 mg/kg, route oral; conditions: plasma; summary of the method: as §4
[16] = Clearance in Wistar rat at 3 mg/kg, iv; type: ADME, organism-based; set-up: dose 3 mg/kg, route intravenous; conditions: in vivo
Summary of the method: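 Wistar rats given 3 mg/kg i.v. as a solution in 75% PEG300/25% D5W.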

[17] = target: Transient receptor potential cation channel subfamily V member 1 (Homo sapiens, UniProt Q8NER1); assay: Antagonist activity at human TRPV1 expressed in CHOK1 cells assessed as inhibition of capsaicin-induced calcium flux incubated 10 mins prior to capsaicin addition by FLIPR assay relative to control; type: cell-based, CHO-K1
Transient receptor potential cation channel subfamily V member 1, sequence (Q8NER1 whole entry): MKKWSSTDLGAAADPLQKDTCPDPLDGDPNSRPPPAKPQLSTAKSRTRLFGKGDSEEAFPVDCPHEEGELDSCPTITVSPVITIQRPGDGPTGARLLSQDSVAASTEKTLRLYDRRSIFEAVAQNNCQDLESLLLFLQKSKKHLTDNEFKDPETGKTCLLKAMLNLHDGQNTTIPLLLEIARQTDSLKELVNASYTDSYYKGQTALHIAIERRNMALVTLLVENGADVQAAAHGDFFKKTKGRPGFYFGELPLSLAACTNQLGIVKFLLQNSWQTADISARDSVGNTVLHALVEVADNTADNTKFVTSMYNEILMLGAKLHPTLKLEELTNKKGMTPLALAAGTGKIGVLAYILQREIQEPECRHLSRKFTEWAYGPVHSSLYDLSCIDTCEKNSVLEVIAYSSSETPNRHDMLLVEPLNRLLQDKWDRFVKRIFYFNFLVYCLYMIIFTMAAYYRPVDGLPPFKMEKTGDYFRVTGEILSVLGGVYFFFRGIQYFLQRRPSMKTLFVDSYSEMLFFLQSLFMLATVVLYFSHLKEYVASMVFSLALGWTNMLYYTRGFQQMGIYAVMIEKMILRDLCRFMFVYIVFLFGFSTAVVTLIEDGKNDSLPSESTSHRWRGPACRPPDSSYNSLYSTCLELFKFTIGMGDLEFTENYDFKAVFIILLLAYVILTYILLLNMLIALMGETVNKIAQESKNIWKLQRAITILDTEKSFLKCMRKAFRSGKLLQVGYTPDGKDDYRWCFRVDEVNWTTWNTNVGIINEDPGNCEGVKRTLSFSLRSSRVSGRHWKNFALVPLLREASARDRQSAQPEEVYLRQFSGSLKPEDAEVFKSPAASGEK

[18] = target: Transient receptor potential cation channel subfamily M member 8 (Homo sapiens, UniProt Q7Z2W7); assay: Antagonist activity at human TRPM8 expressed in CHOK1 cells assessed as inhibition of menthol-induced calcium flux incubated 10 mins prior to menthol addition by FLIPR assay relative to control; type: cell-based, CHO-K1
CHO-K1 [19] = assay: Selectivity ratio of IC50 for human TRPV3 expressed in CHOK1 cells to IC50 for human TRPA1 expressed in CHO-TREX cells; type: cell-based
Summary of the method: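 Calcium influx was measured by FLIPR in Fluo4-AM-loaded cells: hTRPV3 CHO-K1 challenged with 40 µM 2-APB, and hTRPA1 CHO-TREX (0.5 µg/mL tetracycline) challenged with 30 µM cinnamaldehyde, 2.5 µM AITC or 5 nM dibenzoxazepine carboxamide, all at EC80. Compounds were added 10 min ahead of agonist in HEPES-buffered HBSS with probenecid. Sigmoidal curves were fitted to triplicate means.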

[20] = target: T1, Transient receptor potential cation channel subfamily A member 1; assay: Antagonist activity at human TRPA1 expressed in CHO-TREX cells assessed as inhibition of allyl isothiocyanate-induced calcium flux incubated 10 mins prior to allyl isothiocyanate addition by FLIPR assay relative to control; type: cell-based; summary of the method: as §1
[21] = Cmax in Wistar rat at 10 mg/kg, po; type: ADME, organism-based; set-up: dose 10 mg/kg, route oral; conditions: in vivo; summary of the method: as §4

Structure (SMILES): Cn1ncc2cc(-c3ccccc3C(F)(F)F)ccc21
- IC50 [1]: 7.41 µM
- inhibition [1]: 98%

Structure (SMILES): Fc1cccc(-c2ccc3[nH]ncc3c2)c1C(F)(F)F
- IC50 [1]: 8.9 µM
- inhibition [1]: 97%

Structure (SMILES): c1ccc(-c2ccc3[nH]ncc3c2)cc1
- IC50 [1]: > 30 µM

Structure (SMILES): Cc1n[nH]c2ccc(-c3ccccc3C(F)(F)F)cc12
- IC50 [1]: 3.09 µM
- inhibition [1]: 83%

Structure (SMILES): CC(C)c1cc2[nH]ncc2cc1-c1ccccc1C(F)(F)F
- IC50 [1]: 25.4 µM
- inhibition [1]: 59%

Structure (SMILES): CC(C)(C)c1ccccc1-c1ccc2[nH]ncc2c1
- IC50 [1]: 3.4 µM
- inhibition [1]: 96%

Structure (SMILES): Fc1ccc(-c2ccc3[nH]ncc3c2)c(C(F)(F)F)c1
- IC50 [1]: 30 µM

Structure (SMILES): FC(F)(F)Oc1ccccc1-c1ccc2[nH]ncc2c1
- IC50 [1]: 3.43 µM
- inhibition [1]: 97%

The next molecules have a lower IC50 [1] than those just listed; values first:

- IC50 [1]: 2.2 µM
- inhibition [1]: 93%
Structure (SMILES): FC(F)c1ccccc1-c1ccc2[nH]ncc2c1

- IC50 [1]: 1.29 µM
- inhibition [1]: 91%
Structure (SMILES): N#Cc1ccccc1-c1ccc2[nH]ncc2c1

- IC50 [1]: 1.23 µM
- inhibition [1]: 95%
Structure (SMILES): Fc1cccc(C(F)(F)F)c1-c1ccc2[nH]ncc2c1

- IC50 [1]: 0.514 µM
- inhibition [1]: 93%
Structure (SMILES): CC(C)c1ccccc1-c1ccc2[nH]ncc2c1

- IC50 [3]: 0.252 µM
- inhibition [4]: 100%
- Vd [5]: 2.06 L/kg
- half-life [6]: 3.5 h
- IC50 [7]: 0.55 µM
- inhibition [7]: 100%
- IC50 [8]: 0.4 µM
- inhibition [9]: 98%
- Tmax [11]: 0.5 h
- inhibition [12]: 10%
- IC50 [13]: > 30 µM
- bioavailability [14]: 37%
- AUC [15]: 15.7 µM·h
- clearance [16]: 14.7 mL/min/kg
- IC50 [17]: > 30 µM
- inhibition ([17]; CHO-K1): 34%
- IC50 [18]: 9 µM
- inhibition ([18]; CHO-K1): 95%
- IC50 [1]: 0.164 µM
- inhibition [1]: 98%
- IC50 [20]: 0.084 µM
- inhibition [20]: 97%
- Cmax [21]: 4.77 µM
Structure (SMILES): FC(F)(F)c1ccccc1-c1ccc2[nH]ncc2c1
- Ratio IC50 (CHO-K1 [2]): > 100
- Ratio IC50 (CHO-K1 [10]): > 100
- Ratio IC50 (CHO-K1 [19]): > 100

- IC50 [1]: 0.142 µM
- inhibition [1]: 97%
Structure (SMILES): COCc1cc2[nH]ncc2cc1-c1ccccc1C(F)(F)F

- IC50 [1]: 0.129 µM
- inhibition [1]: 100%
Structure (SMILES): N#Cc1cc2[nH]ncc2cc1-c1ccccc1C(F)(F)F

- IC50 [1]: 0.103 µM
- inhibition [1]: 100%
Structure (SMILES): FC(F)c1cc2[nH]ncc2cc1-c1ccccc1C(F)(F)F

- IC50 [1]: 0.061 µM
- inhibition [1]: 99%
Structure (SMILES): FC(F)(F)c1ccccc1-c1cc2cn[nH]c2cc1C1CC1
